From ChEMBL document CHEMBL3632541, “Synthesis, antileishmanial activity and cytotoxicity of 2,3-diaryl- and 2,3,8-trisubstituted imidazo[1,2-a]pyrazines” (Eur J Med Chem, 2015)
Values after ≈ are worked out from the molar mass of the structure shown. Active and inactive are the calls of the source. No cut-off for these calls is given here.

How the values were obtained:
[1] = Cytotoxicity against BALB/c mouse 3T3 clone A31 cells after 48 hrs by SRB assay method; format: cell-based; settings: A31, 48 h
In short: (§1)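 Cells plated in growth medium and allowed to attach 24 h (37 °C, 5% CO₂). Time-zero plate fixed with TCA. Serial 4-fold dilutions added for 48 h. Cells fixed with cold TCA, stained with 0.2% SRB, dye solubilized in 10 mM Tris pH 10.5, absorbance read at 510 nm. GI50 is 50% absorbance reduction versus solvent controls, by linear regression. K562 counted by Coulter counter instead. 5-FU reference.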

[2] = Cytotoxicity against human M14 cells assessed as growth inhibition after 48 hrs by SRB assay method; format: cell-based; in short: as §1
[3] = test system: Leishmania major; assay: Antileishmanial activity against promastigote form of Leishmania major MHOM/IL/81/BNI after 96 hrs by spectrofluorimetric micromethod; format: functional, organism-based
[4] = Cytotoxicity against human DU145 cells assessed as growth inhibition after 48 hrs by SRB assay method; format: cell-based, DU-145; in short: as §1
[5] = Cytotoxicity against human HuTu 80 cells assessed as growth inhibition after 48 hrs by SRB assay method; format: cell-based, HuTu80; in short: as §1
[6] = Cytotoxicity against human HT-29 cells assessed as growth inhibition after 48 hrs by SRB assay method; format: cell-based; in short: as §1
[7] = Inhibition of native porcine brain CK1 delta/epsilon using RRKHAAIGpSAYSITA as substrate and [gamma-33P]ATP after 30 mins by scintillation counting; set-up: species or system Sus scrofa
In short: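 Native porcine brain CK1δ/ε, in threefold-diluted buffer A (25 mM Mops pH 7.2, 15 mM MgCl₂, 5 mM EGTA, 1 mM DTT, phosphatase inhibitors). 25 μM CKS peptide substrate, 15 μM [γ-³³P]ATP, 30 min at 30 °C. Stopped on P81 paper, washed in 1% phosphoric acid, counted by scintillation. Blank subtracted; activity as % of the no-inhibitor value; DMSO controls.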

[8] = Inhibition of Leishmania major CK1.2 using RRKHAAIGpSAYSITA as substrate and [gamma-33P]ATP after 30 mins by scintillation counting
In short: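 Recombinant His-tagged L. major CK1.2 from E. coli, purified on cobalt beads. Assayed as for the porcine enzyme: CKS peptide substrate, 15 μM [γ-³³P]ATP, 30 min at 30 °C, P81 capture and scintillation counting. Activity as % of the no-inhibitor value.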

[9] = Cytotoxicity against human MCF7 cells assessed as growth inhibition after 48 hrs by SRB assay method; format: cell-based; in short: as §1
[10] = Cytotoxicity against human H460 cells assessed as growth inhibition after 48 hrs by SRB assay method; format: cell-based, NCI-H460; in short: as §1
[11] = Cytotoxicity against human K562 cells assessed as growth inhibition after 48 hrs by Coulter counter cell counting
[12] = Therapeutic index, ratio of IC50 for BALB/c mouse peritoneal macrophages to IC50 for promastigote form of Leishmania major (MHOM/IL/81/BNI); settings: read-out: Ratio IC50
[13] = Therapeutic index, ratio of IC50 for BALB/c mouse 3T3 clone A31 cells to IC50 for promastigote form of Leishmania major (MHOM/IL/81/BNI); format: cell-based; settings: read-out: Ratio IC50
[14] = Cytotoxicity against BALB/c mouse peritoneal macrophages assessed as cell viability after 48 hrs by trypan blue dye exclusion method; format: cell-based; settings: Peritoneal macrophage cell
[15] = Therapeutic index, ratio of IC50 for BALB/c mouse peritoneal macrophages to IC50 for amastigote form of Leishmania major (MHOM/IL/81/BNI) in BALB/c mouse peritoneal macrophages; settings: read-out: Ratio IC50
[16] = test system: Leishmania major; assay: Antileishmanial activity against amastigote form of Leishmania major MHOM/IL/81/BNI amastigote in Balb/c mouse peritoneal macrophages after 4 days by May-Grunwald-Giemsa staining-based microscopic analysis; format: functional, organism-based; settings: 96 h
In short: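 Peritoneal macrophages from Balb/c mice, 1.5 10⁵ cell/mL in RPMI 1640 + 15% FBS, left 24 h on glass slides (37 °C, 5% CO₂), then infected 24 h with stationary-phase promastigotes (1.5 × 10⁶/mL). Washed cultures exposed to 100, 10, 1 and 0.1 µM for 4 days. Fixed with methanol, Giemsa-stained. Amastigotes counted in 100 macrophages per duplicate well; IC50 from amastigotes/macrophage. Done twice.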

[17] = test system: Leishmania amazonensis; assay: Antileishmanial activity against axenic amastigote stage of Leishmania amazonensis MHOM/BR/76/LTB-012 by MTT method; format: functional, organism-based
In short: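 Axenic amastigotes, grown in MAA/20 medium at 32 ± 1 °C. IC50 by MTT micromethod; compounds from 10 mM DMSO stocks, DMSO ≤1% final.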

| Structure (SMILES) | IC50 [1] | GI50 at 48 h [2] | IC50 [3] | GI50 at 48 h [4] | GI50 at 48 h [5] | GI50 at 48 h [6] | IC50 [7] | IC50 [8] | GI50 at 48 h [9] | GI50 at 48 h [10] | GI50 at 48 h [11] | selectivity ratio [12] | selectivity ratio [13] | IC50 [14] | selectivity ratio [15] | IC50 [16] | Activity [17] |
| --- | --- | --- | --- | --- | --- | --- | --- | --- | --- | --- | --- | --- | --- | --- | --- | --- | --- |
| CN(C)c1nccn2c(I)c(-c3ccc(F)cc3)nc12 | 99.4 µM | > 125 µg/mL | > 100 µM | 40 µg/mL (≈ 105 µM) | 22 µg/mL (≈ 57.6 µM) | > 125 µg/mL | > 10 µM | > 10 µM | 3 µg/mL (≈ 7.85 µM) | 25 µg/mL (≈ 65.4 µM) | > 125 µg/mL | – | – | – | – | – | – |
| Ic1c(-c2ccccc2)nc2c(NCCN3CCOCC3)nccn12 | 236 µM | 179 µg/mL (≈ 398 µM) | 10.6 µM | 47 µg/mL (≈ 105 µM) | 33 µg/mL (≈ 73.4 µM) | 22 µg/mL (≈ 49 µM) | > 10 µM | > 10 µM | 29 µg/mL (≈ 64.5 µM) | 121 µg/mL (≈ 269 µM) | 18 µg/mL (≈ 40.1 µM) | 3 | 22.3 | 31.4 µM | – | – | – |
| c1ccc(-c2nc3c(NCCN4CCOCC4)nccn3c2-c2ccncc2)cc1 | – | – | 23.5 µM | – | – | – | 3.3 µM | 2.4 µM | – | – | – | 2.2 | – | 51.7 µM | – | – | – |
| c1ccc(-c2nc3cnccn3c2-c2ccccc2)cc1 | – | – | 26.2 µM | – | – | – | – | > 10 µM | – | – | – | 1.6 | – | 41.4 µM | – | – | – |
| Fc1ccc(-c2nc3c(NCCN4CCOCC4)nccn3c2-c2ccncc2)cc1 | 47.8 µM | 36 µg/mL (≈ 86 µM) | 16.5 µM | 39 µg/mL (≈ 93.2 µM) | 28 µg/mL (≈ 66.9 µM) | 27 µg/mL (≈ 64.5 µM) | 2.7 µM | 0.62 µM | 19 µg/mL (≈ 45.4 µM) | 20 µg/mL (≈ 47.8 µM) | 21 µg/mL (≈ 50.2 µM) | 2.4 | 2.9 | 40.3 µM | – | – | – |
| N=C(N)c1ccc(OCCCCCOc2ccc(C(=N)N)cc2)cc1 [PENTAMIDINE] | – | – | 4.6 µM | – | – | – | – | – | – | – | – | 33.2 | – | 153 µM | 50.9 | 3 µM | – |
| O=[N+]([O-])c1ccc(-c2c(-c3ccccc3)nc3cnccn23)cc1 | – | – | 27.6 µM | – | – | – | – | > 10 µM | – | – | – | 4.2 | – | 114 µM | – | – | – |
| c1ccc(-c2nc3cnccn3c2-c2ccncc2)cc1 | – | – | 20.1 µM | – | – | – | 3.3 µM | 1.3 µM | – | – | – | 7.7 | – | 154 µM | 57 | 2.7 µM | inactive |
| CN(C)c1nccn2c(I)c(-c3ccccc3)nc12 | 35.7 µM | > 125 µg/mL | 6.8 µM | 39 µg/mL (≈ 107 µM) | 44 µg/mL (≈ 121 µM) | 38 µg/mL (≈ 104 µM) | > 10 µM | > 10 µM | 3 µg/mL (≈ 8.24 µM) | 47 µg/mL (≈ 129 µM) | 16 µg/mL (≈ 43.9 µM) | 4.3 | 5.3 | 29.2 µM | – | – | – |
| CN(C)CCNc1nccn2c(-c3ccncc3)c(-c3ccccc3)nc12 | 86.5 µM | 27 µg/mL (≈ 75.3 µM) | 68.8 µM | 47 µg/mL (≈ 131 µM) | 32 µg/mL (≈ 89.3 µM) | 6 µg/mL (≈ 16.7 µM) | 1.6 µM | 0.51 µM | 6 µg/mL (≈ 16.7 µM) | 40 µg/mL (≈ 112 µM) | 15 µg/mL (≈ 41.8 µM) | 0.9 | 1.3 | 64.9 µM | – | – | – |
| O=c1[nH]cc(F)c(=O)[nH]1 [FLUOROURACIL] | – | 0.7 µg/mL (≈ 5.38 µM) | – | 1 µg/mL (≈ 7.69 µM) | 0.4 µg/mL (≈ 3.08 µM) | 0.4 µg/mL (≈ 3.08 µM) | – | – | 0.3 µg/mL (≈ 2.31 µM) | 0.3 µg/mL (≈ 2.31 µM) | 0.9 µg/mL (≈ 6.92 µM) | – | – | – | – | – | – |
| Clc1cccc(-c2c(-c3ccccc3)nc3cnccn23)c1 | – | – | 14.5 µM | – | – | – | – | – | – | – | – | 3.5 | – | 51.5 µM | – | – | – |
| CN(C)CCNc1nccn2c(I)c(-c3ccc(F)cc3)nc12 | 18.8 µM | 4 µg/mL (≈ 9.41 µM) | 24.7 µM | 13 µg/mL (≈ 30.6 µM) | 6 µg/mL (≈ 14.1 µM) | 4 µg/mL (≈ 9.41 µM) | > 10 µM | > 10 µM | 5 µg/mL (≈ 11.8 µM) | 9 µg/mL (≈ 21.2 µM) | 43 µg/mL (≈ 101 µM) | 1.4 | 0.8 | 33.8 µM | – | – | – |
| CCOC(=O)c1ccc(-c2c(-c3ccccc3)nc3cnccn23)cc1 | – | – | 17.5 µM | – | – | – | – | > 10 µM | – | – | – | 2.9 | – | 49.8 µM | – | – | – |
| COc1ccc(-c2c(-c3ccccc3)nc3cnccn23)cc1 | – | – | 17.4 µM | – | – | – | – | > 10 µM | – | – | – | 3.5 | – | 60.2 µM | – | – | – |
| CN(C)CCNc1nccn2c(-c3ccncc3)c(-c3ccc(F)cc3)nc12 | 101 µM | 19 µg/mL (≈ 50.5 µM) | 35.3 µM | 52 µg/mL (≈ 138 µM) | 24 µg/mL (≈ 63.8 µM) | 8 µg/mL (≈ 21.3 µM) | 1.6 µM | 0.52 µM | 8 µg/mL (≈ 21.3 µM) | 34 µg/mL (≈ 90.3 µM) | 14 µg/mL (≈ 37.2 µM) | 1.6 | 2.9 | 57.8 µM | – | – | – |
| Clc1cc(Cl)cc(-c2c(-c3ccccc3)nc3cnccn23)c1 | – | – | 10.3 µM | – | – | – | – | > 10 µM | – | – | – | 3.4 | – | 35.6 µM | – | – | – |
| CN(C)CCNc1nccn2c(I)c(-c3ccccc3)nc12 | 31.9 µM | 4 µg/mL (≈ 9.82 µM) | 24.2 µM | 20 µg/mL (≈ 49.1 µM) | 12 µg/mL (≈ 29.5 µM) | 4 µg/mL (≈ 9.82 µM) | > 10 µM | > 10 µM | 9 µg/mL (≈ 22.1 µM) | 13 µg/mL (≈ 31.9 µM) | 5 µg/mL (≈ 12.3 µM) | 2.8 | 1.3 | 68.6 µM | – | – | – |
